Reference: ChEMBL document CHEMBL2016521, “Preparation, gram-negative antibacterial activity, and hydrolytic stability of novel siderophore-conjugated monocarbam diols” (ACS Med Chem Lett, 2011)
Values after ≈ are worked out from the molar mass of the structure shown.

How the values were obtained:
Pseudomonas aeruginosa [1] = assay: Antibacterial activity against Pseudomonas aeruginosa isolate 1091-05; type: functional
Klebsiella pneumoniae [2] = assay: Antibacterial activity against Klebsiella pneumoniae 1000-02; type: functional
Acinetobacter baumannii = assay: Antibacterial activity against Acinetobacter baumannii AB-3167; type: functional
Pseudomonas aeruginosa [3] = assay: Antibacterial activity against Pseudomonas aeruginosa; type: functional
[4] = Chemical stability of the compound in phosphate buffer at pH 6 at 1 uM after 24 hrs by HPLC analysis; type: physicochemical; details: pH 6, 24 h
Outline: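 Hydrolytic stability of the β-lactam ring was measured in aqueous buffer at pH 6.0 and 37 °C.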

[5] = Chemical stability of the compound in phosphate buffer at pH 8 assessed as drug degradation at 1 uM after 100 hrs by HPLC analysis; type: physicochemical; details: read-out: Drug degradation
Outline: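 Hydrolytic β-lactam ring-opening was followed in aqueous buffer at pH 8.0 and 37 °C over a 100 h incubation. The read-out was percent degradation.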

[6] = Fraction unbound in mouse plasma at 1 uM by LC-MS/MS analysis; type: ADME, cell-free
Pseudomonas aeruginosa [7] = assay: Antibacterial activity against low inoculum imipenem-sensitive Pseudomonas aeruginosa isolate 1091-05 infected in sc dosed neutropenic-C3H/HeN mouse assessed as mouse survival administered 4 hrs post infection followed by BID dosing for two days measured on day 10; type: functional; details: isolate 1091-05, sc, read-out: PD50
Pseudomonas aeruginosa [8] = assay: Antibacterial activity against imipenem-sensitive Pseudomonas aeruginosa isolate 1091-05 infected in sc dosed neutropenic-C3H/HeN mouse assessed as mouse survival administered 4 hrs post infection followed by BID dosing for two days measured on day 10; type: functional; details: isolate 1091-05, sc, read-out: PD50
Pseudomonas aeruginosa [9] = assay: Antibacterial activity against imipenem-sensitive Pseudomonas aeruginosa isolate 1091-05 infected in ip dosed SF-1 mouse assessed as survival of animal administered 0.5 and 4 hrs post infected measured on day 4; type: functional; details: isolate 1091-05, ip, read-out: PD50
[10] = Plasma protein binding in human; type: ADME, cell-free; details: read-out: PPB (converted)
Serratia marcescens = assay: Antimicrobial activity against Serratia marcescens; type: functional
Citrobacter freundii = assay: Antimicrobial activity against Citrobacter freundii; type: functional
Klebsiella aerogenes = assay: Antimicrobial activity against Enterobacter aerogenes; type: functional
[11] = test system: Stenotrophomonas maltophilia; assay: Antimicrobial activity against Stenotrophomonas maltophilia; type: functional
Acinetobacter sp. = assay: Antimicrobial activity against Acinetobacter sp.; type: functional
Escherichia coli [12] = assay: Antimicrobial activity against extended spectrum beta-lactamase-producing Escherichia coli; type: functional
Klebsiella pneumoniae [13] = assay: Antimicrobial activity against carbapenemase-producing Klebsiella pneumoniae; type: functional
Pseudomonas aeruginosa [14] = assay: Antibacterial activity against Pseudomonas aeruginosa cystic fibrosis isolate; type: functional
Escherichia coli [15] = assay: Antimicrobial activity against CTX-M-positive extended spectrum beta-lactamase-producing Escherichia coli; type: functional
Escherichia coli [16] = assay: Antimicrobial activity against Escherichia coli clinical isolate; type: functional
Klebsiella pneumoniae [17] = assay: Antimicrobial activity against extended spectrum beta-lactamase-producing Klebsiella pneumoniae; type: functional
Klebsiella pneumoniae [18] = assay: Antimicrobial activity against Klebsiella pneumoniae clinical isolate; type: functional
Pseudomonas aeruginosa [19] = assay: Antibacterial activity against metallo-beta-lactamase producing Pseudomonas aeruginosa; type: functional
Pseudomonas aeruginosa [20] = assay: Antibacterial activity against Pseudomonas aeruginosa clinical isolate; type: functional

CCN(CC)CCn1c(-c2cc(=O)c(O)c[nH]2)nn(S(=O)(=O)[N-]C(=O)N2C[C@H](NC(=O)/C(=N\OC(C)(C)C(=O)[O-])c3csc(N)n3)C2=O)c1=O.[Na+].[Na+]
MIC (Pseudomonas aeruginosa [1]): 1 µg/mL

Cc1cc(Cn2c(-c3cc(=O)c(O)c[nH]3)nn(S(=O)(=O)[N-]C(=O)N3C[C@H](NC(=O)/C(=N\OC(C)(C)C(=O)[O-])c4csc(N)n4)C3=O)c2=O)nn1C.[Na+].[Na+]
MIC (Pseudomonas aeruginosa [1]): 8 µg/mL

C[C@H]1[C@H](NC(=O)/C(=N\OC(C)(C)C(=O)[O-])c2csc(N)n2)C(=O)N1C(=O)[N-]S(=O)(=O)n1nc(-c2cc(=O)c(O)c[nH]2)n(C[C@@H](O)CO)c1=O.[Na+].[Na+]
MIC (Pseudomonas aeruginosa [1]): 0.25 µg/mL
MIC (Klebsiella pneumoniae [2]): 0.5 µg/mL
MIC (Acinetobacter baumannii): 2 µg/mL
MIC90 (Pseudomonas aeruginosa [3]): 0.5 µg/mL
Stability [4]: Stable
degraded at 100 h, 1 µM [5]: 20%
fraction unbound at 1 µM [6]: 0.51
ED50 (Pseudomonas aeruginosa [7]): 1.4 mg/kg

CC(C)(O/N=C(\C(=O)N[C@H]1CN(C(=O)[N-]S(=O)(=O)n2nc(-c3cc(=O)c(O)c[nH]3)n(CC(N)=O)c2=O)C1=O)c1csc(N)n1)C(=O)[O-].[Na+].[Na+]
MIC (Pseudomonas aeruginosa [1]): 0.125 µg/mL
MIC (Klebsiella pneumoniae [2]): 1 µg/mL
MIC (Acinetobacter baumannii): 1 µg/mL
MIC90 (Pseudomonas aeruginosa [3]): 1 µg/mL
ED50 (Pseudomonas aeruginosa [8]): 25 mg/kg

Cn1c(-c2cc(=O)c(O)c[nH]2)nn(S(=O)(=O)[N-]C(=O)N2C[C@H](NC(=O)/C(=N\OC(C)(C)C(=O)[O-])c3csc(N)n3)C2=O)c1=O.[Na+].[Na+]
MIC (Pseudomonas aeruginosa [1]): 0.5 µg/mL
MIC (Klebsiella pneumoniae [2]): 0.5 µg/mL
MIC (Acinetobacter baumannii): 1 µg/mL
MIC90 (Pseudomonas aeruginosa [3]): 2 µg/mL
ED50 (Pseudomonas aeruginosa [9]): 4 mg/kg
ED50 (Pseudomonas aeruginosa [8]): > 150 mg/kg
fraction unbound at 1 µM [6]: 0.26

COCC1=C(C(=O)O)N2C(=O)[C@@H](NC(=O)/C(=N\OC)c3csc(N)n3)[C@H]2SC1 [CEFPODOXIME]
fraction unbound [10]: 0.75

C=CC1=C(C(=O)O)N2C(=O)[C@@H](NC(=O)/C(=N\OCC(=O)O)c3csc(N)n3)[C@H]2SC1 [CEFIXIME]
fraction unbound [10]: 0.35

C[C@H](O)Cn1c(-c2cc(=O)c(O)c[nH]2)nn(S(=O)(=O)[N-]C(=O)N2C[C@H](NC(=O)/C(=N\OC(C)(C)C(=O)[O-])c3csc(N)n3)C2=O)c1=O.[Na+].[Na+]
MIC (Pseudomonas aeruginosa [1]): 0.125 µg/mL
MIC (Klebsiella pneumoniae [2]): 0.25 µg/mL
MIC (Acinetobacter baumannii): 1 µg/mL
MIC90 (Pseudomonas aeruginosa [3]): 1 µg/mL
ED50 (Pseudomonas aeruginosa [8]): 15.7 mg/kg

C[C@H]1[C@H](NC(=O)/C(=N\OC(C)(C)C(=O)O)c2csc(N)n2)C(=O)N1S(=O)(=O)O [AZTREONAM]
MIC50 (Serratia marcescens): 0.5 µg/mL (≈ 1.15 µM)
MIC90 (Serratia marcescens): > 64 µg/mL
MIC (Pseudomonas aeruginosa [1]): 8 µg/mL (≈ 18.4 µM)
MIC (Acinetobacter baumannii): 32 µg/mL (≈ 73.5 µM)
ED50 (Pseudomonas aeruginosa [9]): > 50 mg/kg
ED50 (Pseudomonas aeruginosa [8]): > 200 mg/kg
MIC50 (Citrobacter freundii): 0.25 µg/mL (≈ 0.574 µM)
MIC90 (Citrobacter freundii): 64 µg/mL (≈ 147 µM)
MIC90 (Klebsiella aerogenes): 64 µg/mL (≈ 147 µM)
MIC50 [11]: > 64 µg/mL
MIC90 [11]: > 64 µg/mL
MIC50 (Acinetobacter sp.): 32 µg/mL (≈ 73.5 µM)
MIC90 (Acinetobacter sp.): > 64 µg/mL

C[C@H](O)Cn1c(-c2cc(=O)c(O)c[nH]2)nn(S(=O)(=O)[N-]C(=O)N2C(=O)[C@@H](NC(=O)/C(=N\OC(C)(C)C(=O)[O-])c3csc(N)n3)[C@@H]2C)c1=O.[Na+].[Na+]
MIC (Pseudomonas aeruginosa [1]): 0.25 µg/mL
MIC (Klebsiella pneumoniae [2]): 1 µg/mL
MIC (Acinetobacter baumannii): 4 µg/mL
MIC90 (Pseudomonas aeruginosa [3]): 0.5 µg/mL
ED50 (Pseudomonas aeruginosa [8]): 21.3 mg/kg

C[C@@H](O)Cn1c(-c2cc(=O)c(O)c[nH]2)nn(S(=O)(=O)[N-]C(=O)N2C[C@H](NC(=O)/C(=N\OC(C)(C)C(=O)[O-])c3csc(N)n3)C2=O)c1=O.[Na+].[Na+]
MIC (Pseudomonas aeruginosa [1]): 0.125 µg/mL
MIC (Klebsiella pneumoniae [2]): 0.5 µg/mL
MIC (Acinetobacter baumannii): 1 µg/mL
MIC90 (Pseudomonas aeruginosa [3]): 1 µg/mL
ED50 (Pseudomonas aeruginosa [9]): < 1 mg/kg
ED50 (Pseudomonas aeruginosa [8]): 32.7 mg/kg

CC(C)(O/N=C(\C(=O)N[C@H]1CN(C(=O)[N-]S(=O)(=O)n2nc(-c3cc(=O)c(O)c[nH]3)n(CCCO)c2=O)C1=O)c1csc(N)n1)C(=O)[O-].[Na+].[Na+]
MIC (Pseudomonas aeruginosa [1]): 0.25 µg/mL

CC(C)(O/N=C(\C(=O)N[C@H]1CN(C(=O)[N-]S(=O)(=O)n2nc(-c3cc(=O)c(O)c[nH]3)n(CC(F)(F)F)c2=O)C1=O)c1csc(N)n1)C(=O)[O-].[Na+].[Na+]
MIC (Pseudomonas aeruginosa [1]): 0.25 µg/mL

CC(C)(O/N=C(\C(=O)N[C@H]1CN(C(=O)[N-]S(=O)(=O)n2nc(-c3cc(=O)c(O)c[nH]3)n(C[C@@H]3CCCO3)c2=O)C1=O)c1csc(N)n1)C(=O)[O-].[Na+].[Na+]
MIC (Pseudomonas aeruginosa [1]): 0.5 µg/mL
MIC (Klebsiella pneumoniae [2]): 0.5 µg/mL
MIC (Acinetobacter baumannii): 2 µg/mL
ED50 (Pseudomonas aeruginosa [9]): 2.8 mg/kg
ED50 (Pseudomonas aeruginosa [8]): > 100 mg/kg

CC(C)(O)Cn1c(-c2cc(=O)c(O)c[nH]2)nn(S(=O)(=O)[N-]C(=O)N2C[C@H](NC(=O)/C(=N\OC(C)(C)C(=O)[O-])c3csc(N)n3)C2=O)c1=O.[Na+].[Na+]
MIC (Pseudomonas aeruginosa [1]): 0.25 µg/mL

CC(C)(O/N=C(\C(=O)N[C@H]1CN(C(=O)[N-]S(=O)(=O)n2nc(-c3cc(=O)c(O)c[nH]3)n(C[C@H](O)CO)c2=O)C1=O)c1csc(N)n1)C(=O)[O-].[Na+].[Na+]
MIC (Pseudomonas aeruginosa [1]): 0.125 µg/mL
MIC (Klebsiella pneumoniae [2]): 0.5 µg/mL
MIC (Acinetobacter baumannii): 0.5 µg/mL
MIC90 (Pseudomonas aeruginosa [3]): 1 µg/mL
ED50 (Pseudomonas aeruginosa [8]): 18.6 mg/kg

COCCn1c(-c2cc(=O)c(O)c[nH]2)nn(S(=O)(=O)[N-]C(=O)N2C[C@H](NC(=O)/C(=N\OC(C)(C)C(=O)[O-])c3csc(N)n3)C2=O)c1=O.[Na+].[Na+]
MIC (Pseudomonas aeruginosa [1]): 0.5 µg/mL
MIC (Klebsiella pneumoniae [2]): 0.5 µg/mL
MIC (Acinetobacter baumannii): 4 µg/mL
MIC90 (Pseudomonas aeruginosa [3]): 1 µg/mL
ED50 (Pseudomonas aeruginosa [8]): > 70.8 mg/kg

C[C@@H](O)[C@H]1C(=O)N2C(C(=O)O)=C(S[C@@H]3CN[C@H](C(=O)N(C)C)C3)[C@H](C)[C@H]12 [MEROPENEM]
MIC50 (Serratia marcescens): 0.06 µg/mL (≈ 0.156 µM)
MIC90 (Serratia marcescens): > 64 µg/mL
MIC (Pseudomonas aeruginosa [1]): 0.5 µg/mL (≈ 1.3 µM)
MIC (Klebsiella pneumoniae [2]): < 1 µg/mL
MIC (Acinetobacter baumannii): 0.25 µg/mL (≈ 0.652 µM)
MIC90 (Pseudomonas aeruginosa [3]): > 64 µg/mL
ED50 (Pseudomonas aeruginosa [9]): 1.3 mg/kg
ED50 (Pseudomonas aeruginosa [8]): 1.04 mg/kg
degraded at 100 h, 1 µM [5]: 50%
MIC50 (Citrobacter freundii): 0.06 µg/mL (≈ 0.156 µM)
MIC90 (Citrobacter freundii): 0.25 µg/mL (≈ 0.652 µM)
MIC50 (Klebsiella aerogenes): 0.06 µg/mL (≈ 0.156 µM)
MIC90 (Klebsiella aerogenes): 0.25 µg/mL (≈ 0.652 µM)
MIC50 (Escherichia coli [12]): 0.06 µg/mL (≈ 0.156 µM)
MIC90 (Escherichia coli [12]): 0.06 µg/mL (≈ 0.156 µM)
MIC50 (Klebsiella pneumoniae [13]): 0.06 µg/mL (≈ 0.156 µM)
MIC90 (Klebsiella pneumoniae [13]): 32 µg/mL (≈ 83.4 µM)
MIC50 [11]: > 64 µg/mL
MIC90 [11]: > 64 µg/mL
MIC50 (Acinetobacter sp.): 1 µg/mL (≈ 2.61 µM)
MIC90 (Acinetobacter sp.): 32 µg/mL (≈ 83.4 µM)
MIC50 (Pseudomonas aeruginosa [14]): 8 µg/mL (≈ 20.9 µM)
MIC90 (Pseudomonas aeruginosa [14]): > 64 µg/mL
MIC50 (Escherichia coli [15]): 0.06 µg/mL (≈ 0.156 µM)
MIC90 (Escherichia coli [15]): 0.06 µg/mL (≈ 0.156 µM)
MIC50 (Escherichia coli [16]): 0.06 µg/mL (≈ 0.156 µM)
MIC90 (Escherichia coli [16]): 0.06 µg/mL (≈ 0.156 µM)
MIC50 (Klebsiella pneumoniae [17]): 0.06 µg/mL (≈ 0.156 µM)
MIC90 (Klebsiella pneumoniae [17]): 32 µg/mL (≈ 83.4 µM)
MIC50 (Klebsiella pneumoniae [18]): 0.06 µg/mL (≈ 0.156 µM)
MIC90 (Klebsiella pneumoniae [18]): 32 µg/mL (≈ 83.4 µM)
MIC50 (Pseudomonas aeruginosa [19]): 8 µg/mL (≈ 20.9 µM)
MIC90 (Pseudomonas aeruginosa [19]): > 64 µg/mL
MIC50 (Pseudomonas aeruginosa [20]): 8 µg/mL (≈ 20.9 µM)
MIC90 (Pseudomonas aeruginosa [20]): > 64 µg/mL

CC(C)(C)CCn1c(-c2cc(=O)c(O)c[nH]2)nn(S(=O)(=O)[N-]C(=O)N2C[C@H](NC(=O)/C(=N\OC(C)(C)C(=O)[O-])c3csc(N)n3)C2=O)c1=O.[Na+].[Na+]
MIC (Pseudomonas aeruginosa [1]): 0.5 µg/mL

Cc1cc(Cn2c(-c3cc(=O)c(O)c[nH]3)nn(S(=O)(=O)[N-]C(=O)N3C[C@H](NC(=O)/C(=N\OC(C)(C)C(=O)[O-])c4csc(N)n4)C3=O)c2=O)no1.[Na+].[Na+]
MIC (Pseudomonas aeruginosa [1]): 2 µg/mL
